Results on three compounds are retold here after ChEMBL document CHEMBL2021796, “Synthesis and biological evaluation of a series of thieno-expanded tricyclic purine 2'-deoxy nucleoside analogues” (Bioorg Med Chem, 2012).

Data set [1] has as its system Sindbis virus. In words: Antiviral activity against Sindbis virus infected in african green monkey Vero cells assessed as inhibition of virus-induced cytopathogenicity. The data set is classed as functional, organism-based. An outline of the steps: (§1)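 Confluent HEL, Vero or HeLa monolayers were infected with 100 CCID50 of virus while exposed to fivefold serial dilutions of compound. Virus-induced cytopathicity was scored when it reached completion in untreated infected controls. The EC50 is the concentration that inhibits cytopathicity by 50%.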

Data set [2] relates to Coxsackievirus B4. In words: Antiviral activity against Coxsackie virus B4 infected in african green monkey Vero cells assessed as inhibition of virus-induced cytopathogenicity. The conditions noted are these: Enterovirus B. In kind it is functional, organism-based. An outline of the steps:
as §1

Data set [3] deals with Human alphaherpesvirus 2. As to the kind of experiment: Antiviral activity against Herpes simplex virus 2 G infected in HEL cells assessed as inhibition of virus-induced cytopathogenicity. Conditions: Human alphaherpesvirus 2, strain G. In kind it is functional, organism-based. The procedure, abridged:
as §1

Data set [4] relates to Human immunodeficiency virus 2. As to the kind of experiment: Antiviral activity against Human immunodeficiency virus 2 ROD infected in human CEM cells assessed as inhibition of virus-induced giant cell formation after 4 days by microscopic analysis. The conditions noted are these: Human immunodeficiency virus 2, ISOLATE ROD, CCRF-CEM, 96 h. In kind it is functional, organism-based. An outline of the steps: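 CEM cells (~3 × 10^5 cells/cm3) infected with 100 CCID50 of HIV-2(ROD) per ml and seeded into microtiter wells holding compound dilutions. Incubated 4 days at 37 °C. Giant cell formation examined microscopically.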

For data set [5], the system named is Punta Toro virus. As to the kind of experiment: Antiviral activity against Punta Toro virus infected in african green monkey Vero cells assessed as inhibition of virus-induced cytopathogenicity. The data set is classed as functional, organism-based. An outline of the steps: (§2)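 Confluent HEL, Vero or HeLa monolayers were infected with 100 CCID50 of virus while exposed to fivefold serial dilutions of compound. Virus-induced cytopathicity was scored when it reached completion in untreated infected controls.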

Data set [6] relates to Human alphaherpesvirus 3. In words: Antiviral activity against Varicella zoster virus OKA infected in HEL cells assessed as reduction in viral plaque formation after 5 days relative to control. The data set is classed as functional, cell-based. The conditions noted are these: Human alphaherpesvirus 3, strain Oka vaccine, 120 h. An outline of the steps: (§3)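 Confluent HEL cells were inoculated with 20 PFU VZV per well (Oka wild type or thymidine kinase-deficient 07-1). Residual virus was removed after 2 h and compound dilutions were added in duplicate. The EC50 is the concentration that reduces plaque formation by 50% after 5 days relative to untreated controls.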

In data set [7] the test system is Human alphaherpesvirus 1. As to the kind of experiment: Antiviral activity against thymidine kinase-deficient Herpes simplex virus 1 infected in HEL cells assessed as inhibition of virus-induced cytopathogenicity. In kind it is functional, organism-based. Conditions: Human alphaherpesvirus 1, HEL. The procedure, abridged: (§4)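 Confluent cell monolayers (Vero for parainfluenza-3, HEL for HSV-1 TK−) inoculated with 100 CCID50 of virus alongside fivefold compound dilutions. Cytopathicity recorded once complete in untreated infected controls. EC50 is the concentration inhibiting virus-induced cytopathicity by 50%.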

In data set [8] the test system is Human alphaherpesvirus 1. In words: Antiviral activity against Herpes simplex virus 1 KOS infected in HEL cells assessed as inhibition of virus-induced cytopathogenicity. In kind it is functional, organism-based. Conditions: Human alphaherpesvirus 1, KOS. The procedure, abridged:
as §1

For data set [9], the system named is Human alphaherpesvirus 3. In words: Antiviral activity against Varicella zoster virus 07/1 infected in HEL cells assessed as reduction in viral plaque formation after 5 days relative to control. Conditions: Human alphaherpesvirus 3, 07/1, HEL, 120 h. The data set is classed as functional, organism-based. An outline of the steps: as §3
The nature of data set [10]: Cytotoxicity against HEL cells assessed as morphological changes by microscopic analysis. The data set is classed as cell-based. The conditions noted are these: human. The procedure, abridged: (§5)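 Confluent HEL, Vero or HeLa cultures, or near-confluent MDCK cultures, exposed to fivefold compound dilutions in parallel with the antiviral cytopathicity tests. MCC is the lowest concentration causing microscopically visible alteration of cell morphology.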

Data set [11] relates to Influenza B virus. As to the kind of experiment: Antiviral activity against influenza B virus infected in MDCK cells assessed as inhibition of virus-induced cytopathogenicity. In kind it is functional, organism-based. The procedure, abridged:
(§6)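 Nearly confluent MDCK cultures were infected while exposed to fivefold serial dilutions of compound. Cytopathicity was scored when it reached completion in untreated infected controls. The EC50 is the concentration that inhibits virus-induced cytopathicity by 50%.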

The test system of data set [12] is Vesicular stomatitis virus. In words: Antiviral activity against Vesicular stomatitis virus infected in HEL cells assessed as inhibition of virus-induced cytopathogenicity. In kind it is functional, organism-based. The procedure, abridged: as §2
A short description of data set [13]: Cytotoxicity against african green monkey Vero cells assessed as morphological changes by microscopic analysis. In kind it is cell-based. Conditions: chlorocebus sabaeus. An outline of the steps:
as §5

Data set [14] has as its system Human respirovirus 3. As to the kind of experiment: Antiviral activity against Parainfluenza-3 virus infected in african green monkey Vero cells assessed as inhibition of virus-induced cytopathogenicity. The data set is classed as functional, organism-based. The conditions noted are these: Human respirovirus 3, Vero. An outline of the steps: as §4
The subject of data set [15] is Influenza A virus. As to the kind of experiment: Antiviral activity against Influenza A virus H3N2 infected in MDCK cells assessed as inhibition of virus-induced cytopathogenicity. In kind it is functional, organism-based. An outline of the steps: as §6
Data set [16] relates to Influenza A virus. As to the kind of experiment: Antiviral activity against influenza A virus H1N1 infected in MDCK cells assessed as inhibition of virus-induced cytopathogenicity. The data set is classed as functional, organism-based. The procedure, abridged: as §6
Data set [17] relates to Vesicular stomatitis virus. As to the kind of experiment: Antiviral activity against Vesicular stomatitis virus infected in HeLa cells. The data set is classed as functional, organism-based. The procedure, abridged: as §1
The subject of data set [18] is Human betaherpesvirus 5. In words: Antiviral activity against Human cytomegalovirus Davis infected in HEL cells assessed as inhibition of virus-induced cytopathogenicity after 7 days by Giemsa staining-based microscopic analysis. In kind it is functional, organism-based. The conditions noted are these: Human betaherpesvirus 5, Davis, 168 h. An outline of the steps:
(§7)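 Confluent HEL fibroblasts infected with strains AD-169 and Davis at 100 PFU per well. After 2 h adsorption, residual virus removed and medium with test compound added, in duplicate. Incubated 7 days at 37 °C. Cytopathogenicity scored microscopically after ethanol fixation and Giemsa staining. EC50 read from graphic plots of % cytopathogenicity versus concentration.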

The nature of data set [19]: Cytotoxicity against MDCK cells assessed as morphological changes by microscopic analysis. In kind it is cell-based, Canis lupus familiaris. Conditions: dog. An outline of the steps:
as §5

Data set [20] concerns Respiratory syncytial virus. In words: Antiviral activity against Respiratory syncytial virus infected in HeLa cells. The conditions noted are these: human respiratory syncytial virus. In kind it is functional, organism-based. The procedure, abridged:
as §1

The subject of data set [21] is Coxsackievirus B4. In words: Antiviral activity against Coxsackie virus B4 infected in HeLa cells. The data set is classed as functional, organism-based. Conditions: Enterovirus B. An outline of the steps:
as §2

For data set [22], the system named is Mammalian orthoreovirus 1. As to the kind of experiment: Antiviral activity against Reovirus-1 infected in african green monkey Vero cells assessed as inhibition of virus-induced cytopathogenicity. In kind it is functional, organism-based. The conditions noted are these: Mammalian orthoreovirus 1, Vero. An outline of the steps: as §1
Data set [23] in a line: Cytotoxicity against human HeLa cells assessed as morphological changes by microscopic analysis. In kind it is cell-based. An outline of the steps: as §5
Data set [24] concerns Human betaherpesvirus 5. As to the kind of experiment: Antiviral activity against Human cytomegalovirus AD169 infected in HEL cells assessed as inhibition of virus-induced cytopathogenicity after 7 days by Giemsa staining-based microscopic analysis. The data set is classed as functional, organism-based. Conditions: Human betaherpesvirus 5, AD169, HEL, 168 h. The procedure, abridged: as §7

Data set [25] has as its system L1210. In words: Cytostatic activity against mouse L1210 cells after 2 days by coulter counter analysis. The data set is classed as functional, cell-based. Conditions: L1210, 48 h. The procedure, abridged:
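L1210 cells at 300,000–500,000 cells/mL were mixed 1:1 with compound dilutions and incubated for 2 days at 37 °C. Cells were counted with a Coulter counter. The IC50 is the concentration that inhibits proliferation by 50%.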

Data set [26] relates to Human immunodeficiency virus 1. In words: Antiviral activity against Human immunodeficiency virus 1 3B infected in human CEM cells assessed as inhibition of virus-induced giant cell formation after 4 days by microscopic analysis. The data set is classed as functional, organism-based. Conditions: CCRF-CEM, 96 h. An outline of the steps: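 CEM cells at about 3 × 10^5 cells/cm3 were infected with 100 CCID50/ml of virus and seeded into wells containing compound dilutions. After 4 days at 37 °C, giant cell formation was assessed under the microscope.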

Turning to `Nc1nc2c(sc3ncn([C@H]4C[C@H](O)[C@@H](CO)O4)c32)c(=O)[nH]1`, the EC50 is greater than 100 µM in data set [1]; greater than 100 µM in [2]; greater than 100 µM in data set [3]; no less than 250 µM in data set [4]; greater than 100 µM in data set [5]; 71.3 µM in data set [6]. The EC50 in [7] was greater than 100 µM; in data set [8], greater than 100 µM; in [9], 71.3 µM; in data set [11] it was greater than 0.16 µM; in data set [12], greater than 100 µM; in data set [14], greater than 100 µM. For the same compound, the EC50 was greater than 0.16 µM in [15]; greater than 0.16 µM in data set [16]; 100 µM in data set [17]; greater than 100 µM in data set [18]; greater than 100 µM in data set [20]; greater than 100 µM in data set [21]. The EC50 is greater than 100 µM in [22], greater than 100 µM in data set [24] and no less than 250 µM in data set [26]. In addition, the MCC in [10] was greater than 100 µM; in [13], 100 µM; in data set [19], 0.8 µM; in [23], 100 µM. The same compound displayed an IC50 in [25] of 144 µM.

Consider `Nc1ncnc2c1sc1ncn([C@H]3C[C@H](O)[C@@H](CO)O3)c12`, for which the EC50 in [2] was greater than 100 µM; in [3], greater than 20 µM; in data set [4], greater than 10 µM; in data set [6], 8.9 µM; in data set [7] it was greater than 20 µM; in data set [8], greater than 20 µM. The EC50 in data set [9] is 8.9 µM; in data set [11] it was greater than 4 µM; in [12], greater than 20 µM; in [14], greater than 100 µM; in [15], greater than 4 µM; in [16], greater than 4 µM. The EC50 in data set [17] is greater than 100 µM; in data set [18] it was greater than 4 µM; in data set [20] it was greater than 100 µM; in [21], greater than 100 µM; in [22], 100 µM; in data set [24], greater than 4 µM. For the same compound, the EC50 in data set [26] was greater than 10 µM. The MCC is no less than 20 µM in data set [10], greater than 100 µM in data set [13], 20 µM in [19] and greater than 100 µM in data set [23]. Moreover, half-maximal inhibition in data set [25] (IC50) was put at 53 µM.

As to `NC(=O)c1ncn([C@@H]2O[C@H](CO)[C@@H](O)[C@H]2O)n1` [RIBAVIRIN], the EC50 in data set [1] was greater than 250 µM; in data set [2], greater than 250 µM; in data set [3] it was greater than 250 µM; in data set [4], greater than 50 µM; in data set [8], greater than 250 µM; in [11], 4.5 µM. Also, the EC50 is 85 µM in data set [14]; 5.1 µM in [15]; 2.3 µM in data set [16]; 29 µM in data set [17]; greater than 250 µM in [22]; greater than 50 µM in data set [26]. The MCC in [10], in [13] and in [23] was greater than 250 µM in each case.
